Laboratory results published in ChEMBL document CHEMBL5338825, “Structure-Based Discovery of Inhibitors of the SARS-CoV-2 Nsp14 N7-Methyltransferase” (J Med Chem, 2023).
Active and inactive are the calls of the source. No cut-off for these calls is given here.

Key:
Bacteria [1] = test: Inhibition of beta-lactamase AmpC (unknown origin) pre-incubated with compound for 5 mins followed by substrate addition and measured after 1.5 mins by absorbance based plate reader analysis; conditions: time 6.5 min
In short: (§1)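 AmpC at 2 nM preincubated 5 min with compound at room temperature in 50 mM KPi, pH 7.0, with 1% v/v DMSO. Started with 50 μM CENTA (read at 405 nm) or 50 μM nitrocefin (read at 490 nm), monitored 1 min 30 s. Initial rate taken as % of DMSO control. Top concentration in triplicate; eight-point half-log curves in triplicate where inhibition exceeded 40%.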

[2] = molecular target: Replicase polyprotein 1ab (Severe acute respiratory syndrome coronavirus 2) (UniProt P0DTD1); test: Non-covalent inhibition of N-terminal 6His/SUMO-tagged SARS-CoV-2 NSP14 expressed in Escherichia coli Rosetta 2 (DE3) PlysS cells using 5'GpppACCCCCCCCC-Biotin 3' and 3H-SAM as substrates at 10 fold IC50 concentration incubated for 60 mins by rapid dilution method
In short: (§2)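 Jump dilution: Nsp14 at 100-fold its assay concentration (assay level 1.5 nM) preincubated with compound for 1 h at room temperature. Then diluted 100-fold into assay buffer containing RNA substrate and SAM, and recovery of methyltransferase activity monitored.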

[3] = molecular target: Replicase polyprotein 1ab (Severe acute respiratory syndrome coronavirus 2, UniProt P0DTD1); test: Inhibition of N-terminal 6His/SUMO-tagged SARS-CoV-2 NSP14 expressed in Escherichia coli Rosetta 2 (DE3) PlysS cells using 5'GpppACCCCCCCCC-Biotin 3' and 3H-SAM as substrates incubated for 30 mins by TopCount scintillation proximity assay
[4] = molecular target: Replicase polyprotein 1ab (Severe acute respiratory syndrome coronavirus 2) (UniProt P0DTD1); test: Competitive inhibition of N-terminal 6His/SUMO-tagged SARS-CoV-2 NSP14 expressed in Escherichia coli Rosetta 2 (DE3) PlysS cells using 5'GpppACCCCCCCCC-Biotin 3' and 3H-SAM as substrates at increasing concentration incubated for 30 mins by TopCount scintillation proximity assay
In short: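 Competition pattern read from IC50 shifts. […] Separately, SAM fixed at 1.25 μM (5× Km) with RNA varied up to 0.5 μM (10× Km). A linear rise of IC50 with substrate concentration was taken as competitive inhibition.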

[5] = molecular target: Histone-lysine N-methyltransferase SUV39H1 (Homo sapiens) (UniProt O43463); test: Inhibition of human SUV39H1 using Biotin-tagged histone H3 and 3H-SAM as substrate at 6 uM incubated for 1 hrs by TopCount scintillation proximity assay relative to control
[6] = molecular target: T1, Histone-lysine N-methyltransferase, H3 lysine-79 specific (Homo sapiens, UniProt Q8TEK3); test: Inhibition of human DOT1L using chicken nucleosome and 3H-SAM as substrate at 6 uM incubated for 1 hrs by TopCount scintillation proximity assay relative to control
[7] = molecular target: Histone-lysine N-methyltransferase SMYD3 (Homo sapiens) (UniProt Q9H7B4); test: Inhibition of human SMYD3 using biotin-tagged MAP3K2 and 3H-SAM as substrate at 6 uM incubated for 1 hrs by TopCount scintillation proximity assay relative to control
[8] = molecular target: RNA 5'-monophosphate methyltransferase (Homo sapiens) (UniProt Q7Z5W3); test: Inhibition of human BCDIN3D using biotin-tagged microRNA-145 and 3H-SAM as substrate at 6 uM incubated for 1 hrs by TopCount scintillation proximity assay relative to control
[9] = molecular target: T2, Protein arginine N-methyltransferase 3 (Homo sapiens, UniProt O60678); test: Inhibition of human PRMT3 using biotin-tagged Histone H4 and 3H-SAM as substrate at 6 uM incubated for 1 hrs by TopCount scintillation proximity assay relative to control
[10] = molecular target: Protein arginine N-methyltransferase 9 (Homo sapiens) (UniProt Q6P2P2); test: Inhibition of human PRMT9 using biotin-tagged SAP145 and 3H-SAM as substrate at 6 uM incubated for 1 hrs by TopCount scintillation proximity assay relative to control
[11] = molecular target: T3, Protein arginine N-methyltransferase 1 (Homo sapiens, UniProt Q99873); test: Inhibition of human PRMT1 using biotin-tagged Histone H4 and 3H-SAM as substrate at 6 uM incubated for 1 hrs by TopCount scintillation proximity assay relative to control
Target sequence in this assay (Q99873 whole entry, looked up): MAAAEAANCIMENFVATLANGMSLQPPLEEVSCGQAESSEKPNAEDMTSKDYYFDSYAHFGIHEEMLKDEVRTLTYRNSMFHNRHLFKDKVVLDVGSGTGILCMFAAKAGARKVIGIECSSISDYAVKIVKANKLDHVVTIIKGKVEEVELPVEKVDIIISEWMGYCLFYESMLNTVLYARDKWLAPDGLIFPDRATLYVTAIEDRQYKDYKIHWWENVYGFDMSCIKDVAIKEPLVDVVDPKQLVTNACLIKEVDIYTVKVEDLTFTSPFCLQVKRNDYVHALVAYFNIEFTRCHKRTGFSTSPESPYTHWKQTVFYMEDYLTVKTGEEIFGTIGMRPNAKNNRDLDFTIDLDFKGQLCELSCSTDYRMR

[12] = molecular target: T4, Histone-lysine N-methyltransferase 2A (Homo sapiens, UniProt Q03164); test: Inhibition of human MLL1 using biotin-tagged Histone H3 and 3H-SAM as substrate at 6 uM incubated for 1 hrs by TopCount scintillation proximity assay relative to control
[13] = molecular target: Histone-lysine N-methyltransferase EHMT1 (Homo sapiens) (UniProt Q9H9B1); test: Inhibition of human GLP using biotin-tagged Histone H3 and 3H-SAM as substrate at 6 uM incubated for 1 hrs by TopCount scintillation proximity assay relative to control
[14] = molecular target: Histone-lysine N-methyltransferase EHMT1 (Homo sapiens, UniProt Q9H9B1); test: Inhibition of human GLP using biotin-tagged Histone H3 and 3H-SAM as substrate incubated for 1 hrs by TopCount scintillation proximity assay
In short: (§3)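 Radiometric concentration–response for IC50, run on panel methyltransferases showing more than 50% inhibition at a 10 μM screen. Triplicate.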

[15] = molecular target: Histone-lysine N-methyltransferase SUV39H1 (Homo sapiens, UniProt O43463); test: Inhibition of human SUV39H1 using Biotin-tagged histone H3 and 3H-SAM as substrate incubated for 1 hrs by TopCount scintillation proximity assay
In short: (§4)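 Radiometric human methyltransferase assay. Enzymes showing >50% inhibition at a 10 μM single-point screen went on to concentration–response in triplicate to derive IC50.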

[16] = molecular target: T1, Histone-lysine N-methyltransferase, H3 lysine-79 specific; test: Inhibition of human DOT1L using chicken nucleosome and 3H-SAM as substrate incubated for 1 hrs by TopCount scintillation proximity assay; in short: as §3
[17] = molecular target: Histone-lysine N-methyltransferase SMYD3 (Homo sapiens, UniProt Q9H7B4); test: Inhibition of human SMYD3 using biotin-tagged MAP3K2 and 3H-SAM as substrate incubated for 1 hrs by TopCount scintillation proximity assay; in short: as §4
[18] = molecular target: RNA 5'-monophosphate methyltransferase (Homo sapiens, UniProt Q7Z5W3); test: Inhibition of human BCDIN3D using biotin-tagged microRNA-145 and 3H-SAM as substrate incubated for 1 hrs by TopCount scintillation proximity assay; in short: as §3
[19] = molecular target: T2, Protein arginine N-methyltransferase 3; test: Inhibition of human PRMT3 using biotin-tagged Histone H4 and 3H-SAM as substrate incubated for 1 hrs by TopCount scintillation proximity assay; in short: as §3
[20] = molecular target: Protein arginine N-methyltransferase 9 (Homo sapiens, UniProt Q6P2P2); test: Inhibition of human PRMT9 using biotin-tagged SAP145 and 3H-SAM as substrate incubated for 1 hrs by TopCount scintillation proximity assay; in short: as §3
[21] = molecular target: T3, Protein arginine N-methyltransferase 1; test: Inhibition of human PRMT1 using biotin-tagged Histone H4 and 3H-SAM as substrate incubated for 1 hrs by TopCount scintillation proximity assay; in short: as §3
Target sequence in this assay (Q99873 whole entry): as the sequence (Q99873 whole entry, looked up) above

[22] = molecular target: T4, Histone-lysine N-methyltransferase 2A; test: Inhibition of human MLL1 using biotin-tagged Histone H3 and 3H-SAM as substrate incubated for 1 hrs by TopCount scintillation proximity assay; in short: as §3
Homo sapiens [23] = species on record: Homo sapiens; test: Inhibition of MDH (unknown origin) using oxaloacetic acid as substrate preincubated with compound for 5 mins followed by substrate addition and measured after 1.5 min in the presence of NADH by absorbance based plate reader analysis; conditions: time 6.5 min
In short: (§5)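 MDH assay at room temperature in 50 mM KPi, pH 7.0, with 1% v/v DMSO final. Compound preincubated 5 min with 2 nM enzyme. Reaction started with 200 μM NADH plus 200 μM oxaloacetic acid, and absorbance followed at 340 nm for 1 min 30 s. Initial rate divided by the DMSO control rate. Single top concentration in triplicate; eight-point half-log curves in triplicate where inhibition exceeded 40%.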

[24] = Aggregation property of the compound in KPi buffer at pH 7.0 assessed as formation of colloid-like particles by dynamic light scattering analysis; type: physicochemical
In short: (§6)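 Compounds diluted as 8-point half-log series in filtered 50 mM KPi, pH 7.0, with 1% v/v DMSO final. Particles detected by dynamic light scattering, triplicate at each concentration. CAC taken as the intersection of separate nonlinear fits to aggregating (>10^6 scattering intensity) and non-aggregating data.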

Homo sapiens [25] = species on record: Homo sapiens; test: Inhibition of MDH (unknown origin) using oxaloacetic acid as substrate preincubated with compound for 5 mins followed by substrate addition and measured after 1.5 min in the presence of NADH and 0.01% Triton-X 100 by absorbance based plate reader analysis; conditions: time 6.5 min
In short: (§7)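 Detergent-reversal MDH assay: 50 mM KPi, pH 7.0, with 1% v/v DMSO and 0.01% v/v Triton X-100. Enzyme at 2 nM preincubated 5 min with compound, then started with 200 μM NADH plus 200 μM oxaloacetate. A340 read for 1 min 30 s, rate normalised to DMSO control. Eight-point half-log curves in triplicate.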

Bacteria [26] = test: Inhibition of beta-lactamase AmpC (unknown origin) pre-incubated with compound for 5 mins followed by substrate addition and measured after 1.5 mins in the presence of 0.01% Triton-X 100 by absorbance based plate reader analysis; conditions: time 6.5 min
In short: (§8)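 AmpC detergent-reversal assay: 50 mM KPi, pH 7.0, with 1% v/v DMSO and 0.01% v/v Triton X-100. Enzyme at 2 nM preincubated 5 min with compound, then 50 μM CENTA (405 nm) or nitrocefin (490 nm) added. Absorbance followed for 1 min 30 s and rate normalised to DMSO. Eight-point half-log curves in triplicate.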

[27] = molecular target: Replicase polyprotein 1ab (Severe acute respiratory syndrome coronavirus 2) (UniProt P0DTD1); test: Inhibition of N-terminal 6His/SUMO-tagged SARS-CoV-2 NSP14 expressed in Escherichia coli Rosetta 2 (DE3) PlysS cells using 5'GpppACCCCCCCCC-Biotin 3' and 3H-SAM as substrates at 100 uM incubated for 30 mins by TopCount scintillation proximity assay relative to control
[28] = molecular target: Replicase polyprotein 1ab (Severe acute respiratory syndrome coronavirus 2) (UniProt P0DTD1); test: Reversible binding affinity to Cys387 of N-terminal 6His/SUMO-tagged SARS-CoV-2 NSP14 expressed in Escherichia coli Rosetta 2 (DE3) PlysS cells using 5'GpppACCCCCCCCC-Biotin 3' and 3H-SAM as substrates incubated for 2 hrs by mass spectrometry analysis
In short: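 Nsp14 incubated with 20-fold molar excess of compound for 2 h at 20 °C, then taken into 0.1% formic acid. Separated by HPLC on a 5–95% acetonitrile/water gradient and analysed by ESI time-of-flight MS for protein mass shift.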

[29] = molecular target: Replicase polyprotein 1ab (Severe acute respiratory syndrome coronavirus 2) (UniProt P0DTD1); test: Reversible covalent inhibition of N-terminal 6His/SUMO-tagged SARS-CoV-2 NSP14 expressed in Escherichia coli Rosetta 2 (DE3) PlysS cells using 5'GpppACCCCCCCCC-Biotin 3' and 3H-SAM as substrates at 10 fold IC50 concentration incubated for 60 mins by rapid dilution method; in short: as §2
[30] = molecular target: Histone-lysine N-methyltransferase EHMT2 (Homo sapiens, UniProt Q96KQ7); test: Inhibition of human G9a using biotin-tagged Histone H3 and 3H-SAM as substrate incubated for 1 hrs by TopCount scintillation proximity assay; in short: as §3
[31] = Aggregation property of the compound in KPi buffer at pH 7.0 assessed as formation of colloid-like particles at 3.8 uM by dynamic light scattering analysis; type: physicochemical; conditions: pH 7, 3.8 µM; in short: as §6
Bacteria [32] = test: Inhibition of beta-lactamase AmpC (unknown origin) at 3.8 uM pre-incubated with compound for 5 mins followed by substrate addition and measured after 1.5 mins by absorbance based plate reader analysis; conditions: time 6.5 min; in short: as §1
Homo sapiens [33] = species on record: Homo sapiens; test: Inhibition of MDH (unknown origin) using oxaloacetic acid as substrate at 3.8 uM preincubated with compound for 5 mins followed by substrate addition and measured after 1.5 min in the presence of NADH by absorbance based plate reader analysis; conditions: time 6.5 min; in short: as §5
Homo sapiens [34] = species on record: Homo sapiens; test: Inhibition of MDH (unknown origin) using oxaloacetic acid as substrate at 3.8 uM preincubated with compound for 5 mins followed by substrate addition and measured after 1.5 min in the presence of NADH and 0.01% Triton-X 100 by absorbance based plate reader analysis; conditions: time 6.5 min; in short: as §7
Bacteria [35] = test: Inhibition of beta-lactamase AmpC (unknown origin) at 3.8 uM pre-incubated with compound for 5 mins followed by substrate addition and measured after 1.5 mins in the presence of 0.01% Triton-X 100 by absorbance based plate reader analysis; in short: as §8

T4 sequence (Q03164 1-2718 limits assumed): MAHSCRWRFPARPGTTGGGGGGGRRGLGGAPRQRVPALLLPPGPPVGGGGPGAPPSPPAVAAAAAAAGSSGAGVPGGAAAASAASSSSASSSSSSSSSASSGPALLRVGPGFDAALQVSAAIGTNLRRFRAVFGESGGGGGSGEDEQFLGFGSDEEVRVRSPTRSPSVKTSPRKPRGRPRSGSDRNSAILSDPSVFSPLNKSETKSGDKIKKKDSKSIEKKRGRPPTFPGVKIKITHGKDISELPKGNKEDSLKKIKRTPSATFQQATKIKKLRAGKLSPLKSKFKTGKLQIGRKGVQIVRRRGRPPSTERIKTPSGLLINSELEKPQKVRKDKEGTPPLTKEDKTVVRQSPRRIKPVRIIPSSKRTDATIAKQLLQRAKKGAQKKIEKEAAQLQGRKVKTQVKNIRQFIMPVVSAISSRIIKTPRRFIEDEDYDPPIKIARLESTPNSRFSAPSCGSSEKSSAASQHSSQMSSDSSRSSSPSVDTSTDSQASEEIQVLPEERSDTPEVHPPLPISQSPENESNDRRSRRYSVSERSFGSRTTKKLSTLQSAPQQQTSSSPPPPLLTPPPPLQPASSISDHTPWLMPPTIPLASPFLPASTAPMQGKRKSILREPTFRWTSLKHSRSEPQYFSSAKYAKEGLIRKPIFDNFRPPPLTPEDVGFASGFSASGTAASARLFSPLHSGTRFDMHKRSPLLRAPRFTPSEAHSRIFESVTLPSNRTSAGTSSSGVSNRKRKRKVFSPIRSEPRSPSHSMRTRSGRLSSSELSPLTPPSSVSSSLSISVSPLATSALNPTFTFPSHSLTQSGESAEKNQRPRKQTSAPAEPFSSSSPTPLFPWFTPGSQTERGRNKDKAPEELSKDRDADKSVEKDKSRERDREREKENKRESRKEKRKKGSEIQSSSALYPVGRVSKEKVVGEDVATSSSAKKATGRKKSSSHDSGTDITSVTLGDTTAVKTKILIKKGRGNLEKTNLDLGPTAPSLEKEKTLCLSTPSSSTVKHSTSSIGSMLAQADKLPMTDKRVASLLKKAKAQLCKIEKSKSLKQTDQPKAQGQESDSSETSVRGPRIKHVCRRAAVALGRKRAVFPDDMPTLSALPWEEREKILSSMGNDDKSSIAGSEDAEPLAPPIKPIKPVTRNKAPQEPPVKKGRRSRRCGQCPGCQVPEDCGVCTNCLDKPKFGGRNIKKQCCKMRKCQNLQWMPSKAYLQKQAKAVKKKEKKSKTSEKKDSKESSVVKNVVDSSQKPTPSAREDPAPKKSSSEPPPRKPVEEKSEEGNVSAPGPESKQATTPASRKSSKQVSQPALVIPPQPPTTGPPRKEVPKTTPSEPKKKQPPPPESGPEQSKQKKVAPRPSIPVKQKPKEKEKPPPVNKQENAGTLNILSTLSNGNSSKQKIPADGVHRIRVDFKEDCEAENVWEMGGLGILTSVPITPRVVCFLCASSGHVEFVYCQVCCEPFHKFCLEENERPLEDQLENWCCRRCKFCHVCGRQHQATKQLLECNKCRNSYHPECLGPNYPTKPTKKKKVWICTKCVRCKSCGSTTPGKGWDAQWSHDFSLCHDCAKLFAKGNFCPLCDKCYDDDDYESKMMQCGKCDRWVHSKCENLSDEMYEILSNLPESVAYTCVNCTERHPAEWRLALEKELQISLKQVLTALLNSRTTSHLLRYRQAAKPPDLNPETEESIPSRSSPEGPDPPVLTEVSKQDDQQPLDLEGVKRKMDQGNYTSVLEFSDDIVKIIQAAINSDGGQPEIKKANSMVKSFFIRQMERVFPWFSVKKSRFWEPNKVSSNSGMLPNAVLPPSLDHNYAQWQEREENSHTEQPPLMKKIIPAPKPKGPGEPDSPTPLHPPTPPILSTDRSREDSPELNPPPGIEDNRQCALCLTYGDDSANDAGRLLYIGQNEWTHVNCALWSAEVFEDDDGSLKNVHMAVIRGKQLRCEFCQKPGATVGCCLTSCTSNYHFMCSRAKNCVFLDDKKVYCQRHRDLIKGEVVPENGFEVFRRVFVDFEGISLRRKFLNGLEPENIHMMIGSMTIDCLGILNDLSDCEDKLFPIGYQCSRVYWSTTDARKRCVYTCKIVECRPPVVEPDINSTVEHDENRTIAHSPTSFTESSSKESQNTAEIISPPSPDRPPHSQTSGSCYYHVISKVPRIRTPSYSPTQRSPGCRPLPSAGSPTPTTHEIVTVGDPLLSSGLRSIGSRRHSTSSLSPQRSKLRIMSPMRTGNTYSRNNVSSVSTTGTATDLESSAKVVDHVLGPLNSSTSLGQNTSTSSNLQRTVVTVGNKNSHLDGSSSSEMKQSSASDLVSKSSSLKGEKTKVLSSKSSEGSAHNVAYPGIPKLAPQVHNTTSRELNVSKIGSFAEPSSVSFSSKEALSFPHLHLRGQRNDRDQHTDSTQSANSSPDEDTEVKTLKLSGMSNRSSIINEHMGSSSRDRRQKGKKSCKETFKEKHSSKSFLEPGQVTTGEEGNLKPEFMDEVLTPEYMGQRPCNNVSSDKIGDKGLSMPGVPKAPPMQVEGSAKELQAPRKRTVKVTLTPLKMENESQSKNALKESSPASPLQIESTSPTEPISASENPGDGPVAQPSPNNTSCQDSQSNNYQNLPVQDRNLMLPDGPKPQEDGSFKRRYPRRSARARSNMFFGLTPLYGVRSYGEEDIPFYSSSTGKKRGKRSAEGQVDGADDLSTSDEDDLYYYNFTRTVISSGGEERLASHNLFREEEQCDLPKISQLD
T4 sequence (Q03164 2719-3969 limits assumed): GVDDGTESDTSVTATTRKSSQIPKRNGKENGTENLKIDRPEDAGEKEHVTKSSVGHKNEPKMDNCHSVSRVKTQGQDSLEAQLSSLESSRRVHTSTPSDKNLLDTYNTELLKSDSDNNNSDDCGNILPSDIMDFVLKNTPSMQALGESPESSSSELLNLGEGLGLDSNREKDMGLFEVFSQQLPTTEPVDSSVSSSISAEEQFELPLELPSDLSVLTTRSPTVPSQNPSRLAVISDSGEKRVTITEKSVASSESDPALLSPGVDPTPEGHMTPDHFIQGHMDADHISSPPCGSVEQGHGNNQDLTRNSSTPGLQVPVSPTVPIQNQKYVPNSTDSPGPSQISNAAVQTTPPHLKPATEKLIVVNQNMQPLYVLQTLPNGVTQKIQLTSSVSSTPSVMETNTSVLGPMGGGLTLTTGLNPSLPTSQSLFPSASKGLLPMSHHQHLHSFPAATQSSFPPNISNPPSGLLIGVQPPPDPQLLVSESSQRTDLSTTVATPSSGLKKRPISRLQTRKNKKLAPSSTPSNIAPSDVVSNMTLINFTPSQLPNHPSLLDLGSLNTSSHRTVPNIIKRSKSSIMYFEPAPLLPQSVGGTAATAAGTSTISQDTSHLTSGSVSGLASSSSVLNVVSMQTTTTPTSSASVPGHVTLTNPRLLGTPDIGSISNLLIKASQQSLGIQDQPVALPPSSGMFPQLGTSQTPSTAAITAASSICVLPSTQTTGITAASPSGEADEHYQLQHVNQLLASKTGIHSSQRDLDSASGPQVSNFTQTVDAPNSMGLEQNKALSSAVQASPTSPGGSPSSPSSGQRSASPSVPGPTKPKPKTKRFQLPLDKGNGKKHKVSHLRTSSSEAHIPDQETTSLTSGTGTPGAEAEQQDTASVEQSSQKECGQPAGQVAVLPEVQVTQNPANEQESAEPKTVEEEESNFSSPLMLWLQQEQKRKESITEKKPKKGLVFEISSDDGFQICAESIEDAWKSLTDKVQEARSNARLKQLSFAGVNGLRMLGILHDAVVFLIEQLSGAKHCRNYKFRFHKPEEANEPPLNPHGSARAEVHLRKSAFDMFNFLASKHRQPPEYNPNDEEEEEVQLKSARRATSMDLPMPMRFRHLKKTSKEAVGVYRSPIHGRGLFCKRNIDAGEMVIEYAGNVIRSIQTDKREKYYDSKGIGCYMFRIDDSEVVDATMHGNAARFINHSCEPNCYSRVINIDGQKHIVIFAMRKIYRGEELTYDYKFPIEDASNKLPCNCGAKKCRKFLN
Sequence of RNA 5'-monophosphate methyltransferase (Homo sapiens) (Q7Z5W3 whole entry): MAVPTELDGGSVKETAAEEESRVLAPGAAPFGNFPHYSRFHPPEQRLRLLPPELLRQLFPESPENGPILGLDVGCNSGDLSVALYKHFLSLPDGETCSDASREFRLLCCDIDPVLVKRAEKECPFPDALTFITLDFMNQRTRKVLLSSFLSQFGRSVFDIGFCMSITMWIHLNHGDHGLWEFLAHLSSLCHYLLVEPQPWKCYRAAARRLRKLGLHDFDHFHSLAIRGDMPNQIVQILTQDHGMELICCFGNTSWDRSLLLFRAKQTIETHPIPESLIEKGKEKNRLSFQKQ
Sequence of RNA 5'-monophosphate methyltransferase (Q7Z5W3 whole entry): as above

## O=C(COC(=O)c1cc(-c2ccoc2)n[nH]1)Nc1ccc(Br)cc1
Bacteria [1]
  inhibition: inactive
[2]
  inhibition: Active
[3]
  IC50: 2.2 µM
[4]
  inhibition: Active
[5]
  inhibition: > 50%
[6]
  inhibition: > 50%
[7]
  inhibition: > 50%
[8]
  inhibition: > 50%
[9]
  inhibition: > 50%
[10]
  inhibition: > 50%
[11]
  inhibition: > 50%
[12]
  inhibition: > 50%
[13]
  inhibition: > 50%
[14]
  IC50: 26 µM
[15]
  IC50: 4 µM
[16]
  IC50: 7 µM
[17]
  IC50: 8 µM
[18]
  IC50: 11 µM
[19]
  IC50: 11 µM
[20]
  IC50: 11 µM
[21]
  IC50: 15 µM
[22]
  IC50: 16 µM
Homo sapiens [23]
  inhibition: Active
[24]
  Activity: Active
Homo sapiens [25]
  inhibition: inactive
Bacteria [26]
  inhibition: inactive

## N#Cc1ccc(NC(=O)c2cc(C=O)n3c2CCCC3)c2cc(O)ccc12
[3]
  IC50: 8 µM
[27]
  inhibition: > 50%
[28]
  Activity: Active
[29]
  inhibition: Active
[30]
  IC50: 30 µM
[14]
  IC50: 14 µM
[31]
  Activity: Active
Bacteria [32]
  inhibition: Active
Homo sapiens [33]
  inhibition: Active
Homo sapiens [34]
  inhibition: inactive
Bacteria [35]
  inhibition: inactive
